{"source": "the M2OR odorant receptor database", "data": [{"target": "T1, OR2M3 (Homo sapiens) (UniProt Q8NG83)", "T1 sequence (whole entry)": "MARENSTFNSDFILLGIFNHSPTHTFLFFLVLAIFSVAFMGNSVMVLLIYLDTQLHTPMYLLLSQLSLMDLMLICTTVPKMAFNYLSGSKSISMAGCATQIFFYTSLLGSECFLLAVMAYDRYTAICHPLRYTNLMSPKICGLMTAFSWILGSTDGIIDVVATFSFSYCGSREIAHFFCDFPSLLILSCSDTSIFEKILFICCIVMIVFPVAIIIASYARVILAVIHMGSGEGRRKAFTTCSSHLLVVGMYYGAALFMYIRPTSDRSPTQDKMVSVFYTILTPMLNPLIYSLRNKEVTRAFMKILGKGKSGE", "details": "stereoisomer not certain", "method_in_brief": "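Each receptor–molecule pair is labelled responsive or non-responsive (inactive) according to whether the original authors judged the measured signal statistically different from baseline. The data were taken from the main text and supplementary material of published papers and checked for typos and inconsistencies. Assay methods differed by source, with transient luciferase assays in mammalian cell lines being common.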", "values": [{"compound": "O=C(O)C=Cc1ccc(O)cc1", "odorant receptor agonist call": "inactive"}, {"compound": "OCC=Cc1ccccc1", "odorant receptor agonist call": "inactive"}, {"compound": "CCOC(=O)CCSC", "odorant receptor agonist call": "inactive"}, {"compound": "CCOC(=O)CC(C)C", "odorant receptor agonist call": "inactive"}, {"compound": "CC(C)c1ccc(C=O)cc1", "odorant receptor agonist call": "inactive"}, {"compound": "CCCC(=O)C(C)CC", "note": "(stereo unspecified)", "odorant receptor agonist call": "inactive"}, {"compound": "COCCC(C)(C)S", "odorant receptor agonist call": "inactive"}, {"compound": "CCCCCC=CC=CC=O", "odorant receptor agonist call": "inactive"}, {"compound": "CCCC1CCCC(=O)O1", "note": "(stereo unspecified)", "odorant receptor agonist call": "inactive"}, {"compound": "CCCCCCCC1CCC(=O)O1", "note": "(stereo unspecified)", "odorant receptor agonist call": "inactive"}, {"compound": "CSSc1ccoc1C", "odorant receptor agonist call": "inactive"}, {"compound": "CC(=O)OCCC(C)C", "odorant receptor agonist call": "inactive"}, {"compound": "CCC(=O)C(C)S", "note": "(stereo unspecified)", "odorant receptor agonist call": "inactive"}, {"compound": "CCC=CCCC=CCO", "odorant receptor agonist call": "inactive"}, {"compound": "CCCCCCC1CCC(=O)O1", "note": "(stereo unspecified)", "odorant receptor agonist call": "inactive"}, {"compound": "COc1ccc(C)cc1O", "odorant receptor agonist call": "inactive"}, {"compound": "Cc1ccc(O)cc1", "odorant receptor agonist call": "inactive"}, {"compound": "CCCC=CC=O", "odorant receptor agonist call": "inactive"}, {"compound": "CC1=CCC(C(C)(C)S)CC1", "note": "(stereo unspecified)", "odorant receptor agonist call": "inactive"}, {"compound": "C=CC(=O)CC", "odorant receptor agonist call": "inactive"}, {"compound": "CCCCCCCC1CCCC(=O)O1", "note": "(stereo unspecified)", "odorant receptor agonist call": "inactive"}, {"compound": "CSCCC=O", "odorant receptor agonist call": "inactive"}, {"compound": "CCCCC(CC)CCC(=O)O", "note": "(stereo unspecified)", "odorant receptor agonist call": "inactive"}, {"compound": "CCCCCCC=CC=O", "odorant receptor agonist call": "inactive"}, {"compound": "CCCCCC(C)O", "note": "(stereo unspecified)", "odorant receptor agonist call": "inactive"}, {"compound": "CCCCCC=CC=O", "odorant receptor agonist call": "inactive"}, {"compound": "CC(=O)OCCc1ccccc1", "odorant receptor agonist call": "inactive"}, {"compound": "O=C(O)CCc1ccccc1", "odorant receptor agonist call": "inactive"}, {"compound": "CCOC(C)OCC", "odorant receptor agonist call": "inactive"}, {"compound": "CC(=O)CC(C)(C)S", "odorant receptor agonist call": "inactive"}, {"compound": "CCC(C)C=O", "note": "(stereo unspecified)", "odorant receptor agonist call": "inactive"}, {"compound": "CSSSC", "odorant receptor agonist call": "inactive"}, {"compound": "CC(S)C(C)CO", "note": "(stereo unspecified)", "odorant receptor agonist call": "active"}, {"compound": "COC1=C(C)OC(C)C1=O", "note": "(stereo unspecified)", "odorant receptor agonist call": "inactive"}, {"compound": "COC(=O)C(C)C", "odorant receptor agonist call": "inactive"}, {"compound": "CCC=CCCOC(C)=O", "odorant receptor agonist call": "inactive"}]}]}
